The text below walks through data of paper PMC3172365 (Biochemistry, 2011).

SMILES strings stand for the structures.

This experiment concerns the target T1, E. coli MutL (Escherichia coli, UniProt P23367).
T1 sequence (P23367 1-615): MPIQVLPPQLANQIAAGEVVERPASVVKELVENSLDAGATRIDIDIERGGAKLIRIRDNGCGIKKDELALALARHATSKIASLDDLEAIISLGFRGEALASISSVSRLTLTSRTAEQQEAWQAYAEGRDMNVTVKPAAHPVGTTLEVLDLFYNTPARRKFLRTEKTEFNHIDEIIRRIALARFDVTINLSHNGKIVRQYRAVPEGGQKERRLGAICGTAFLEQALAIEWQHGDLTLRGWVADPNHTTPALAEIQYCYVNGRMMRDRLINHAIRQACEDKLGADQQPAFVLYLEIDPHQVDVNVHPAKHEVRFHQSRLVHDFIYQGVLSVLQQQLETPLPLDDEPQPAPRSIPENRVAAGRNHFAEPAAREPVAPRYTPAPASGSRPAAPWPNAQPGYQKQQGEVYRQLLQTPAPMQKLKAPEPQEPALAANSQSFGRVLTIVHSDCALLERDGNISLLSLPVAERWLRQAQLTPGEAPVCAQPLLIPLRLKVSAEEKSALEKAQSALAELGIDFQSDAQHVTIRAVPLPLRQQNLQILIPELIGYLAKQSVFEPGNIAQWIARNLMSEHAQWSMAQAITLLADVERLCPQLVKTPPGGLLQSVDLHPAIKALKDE
Kind of experiment: analytical sedimentation velocity titration. Type of experiment: binding. The procedure, abridged:
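Sedimentation velocity at 42,000 rpm and 25°C with purified MutL dialyzed into Buffer M (50 mM potassium phosphate pH 7.4, 50 mM KCl, 0.1 mM EDTA, 1 mM 2-mercaptoethanol) and filtered. Loading was 0.25–3.94 µM monomer, alone or with 1 mM MgCl2 + 35 µM AMPPNP (scanned 230/280 nm), or 1.75 µM dimer with varied AMPPNP (scanned 292 nm). Scans every 2.5 min gave c(s) distributions and weight-average s20,w.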

As usually defined, the Kd is the concentration at which binding is half-saturated. In turn, `Nc1ncnc2c1ncn2[C@@H]1O[C@H](COP(=O)(O)OP(=O)(O)NP(=O)(O)O)[C@@H](O)[C@H]1O` [AMPPNP] showed a Kd of 25.6 µM.
